We go through 23 compounds from ChEMBL document CHEMBL3400028, “Evaluation of Aconitum diterpenoid alkaloids as antiproliferative agents” (2015).

SMILES strings stand for the structures.

Broadly, the GI50 is the concentration giving 50% growth inhibition. Higher therefore signals lower sensitivity of the cells.

Type in all cases: functional
One assay relates to A549. Briefly: Antiproliferative activity against human A549 cells by sulforhodamine B assay. Summed up: (§1)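 Cells in RPMI 1640 (25 mM HEPES, 2 mM L-glutamine, 10% heat-inactivated FBS, antibiotics) at 37 °C, 5% CO2. Seeded at 3–5 × 10³/well with graded concentrations, paclitaxel as assay control, for 72 h. TCA-fixed, stained with 0.04% SRB, dye dissolved in 10 mM Tris, A515 read. GI50 is the concentration halving absorbance versus untreated cells; three or more experiments.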
Background: In SRB staining, fixed cells bind dye roughly in proportion to their protein.

A further assay deals with DU-145. Briefly: Antiproliferative activity against human DU145 cells by sulforhodamine B assay. Summed up:
as §1

For the next assay, the system named is KB. The assay can be described thus: Antiproliferative activity against human KB cells by sulforhodamine B assay. In short, it runs like this: as §1
Assay [1] can be described thus: Antiproliferative activity against multidrug-resistant P-gp expressing human KBVIN cells by sulforhodamine B assay. Summed up:
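Vincristine-resistant KB subline kept in 100 nM vincristine, then grown 7–10 days without it before testing. RPMI 1640 with 10% FBS, 37 °C, 5% CO2. 3–5 × 10³ cells/well exposed 72 h to a concentration series, paclitaxel as assay control. SRB staining after TCA fixation, A515 read. GI50 is the 50% absorbance reduction versus untreated cells; three or more experiments.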

A short description of assay [2]: Selectivity ratio of GI50 for human KB cells to GI50 for multidrug-resistant P-gp expressing human KBVIN cells. In short, it runs like this:
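Ratio of GI50 in parental KB to GI50 in P-gp-overexpressing KB-VIN. […] KB-VIN cells were grown 7–10 days without vincristine before the assay.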

Regarding `COC[C@]12CN(C)C3[C@@H]4[C@H](OC)[C@H]1[C@@]3([C@@H](OC)C[C@H]2OC(C)=O)[C@@H]1C[C@@]2(O)[C@H](OC(=O)c3ccccc3)[C@@H]1[C@]4(OC(C)=O)[C@@H](O)[C@@H]2OC`, the GI50 (in the assay with A549; in the assay on DU-145; in the assay on KB; in assay [1]) was > 20 µM each time. For the same compound, in assay [2], the RatioGI50 is on record as >20.
Consider `CCN1C[C@]2(COC)[C@H](O)C[C@H](OC)[C@]34C1[C@H]([C@H](OC)[C@H]23)[C@]1(OC(C)=O)[C@H]2[C@@H](OC(=O)c3ccc(OC)cc3)[C@](O)(C[C@H]24)[C@@H](OC)[C@@H]1O`, for which the GI50 (in the assay on A549; in the assay with DU-145; in the assay on KB; in assay [1]) was > 20 µM in each case. For the same compound, the RatioGI50 in assay [2] is given as >20.
As to `CCN1C[C@@]2(COC)[C@H]3[C@@H](OC)C=C4[C@H]5[C@@H](OC(=O)c6ccc(OC)cc6)[C@](O)(C[C@H]5[C@@]35C1O[C@@H]2C[C@@H]5OC)[C@@H](OC)[C@@H]4O`, the GI50 (in the assay on A549; in the assay with DU-145; in the assay with KB; in assay [1]) was > 20 µM throughout. The RatioGI50 in assay [2] is >20.
As to `CCN1C[C@@]2(COC)[C@H]3[C@@H](OC)[C@H]4C1[C@]3([C@@H](OC)C[C@H]2OC(C)=O)[C@@H]1C[C@@]2(O)[C@H](OC(=O)c3ccc(OC)cc3)[C@@H]1[C@]4(OC(C)=O)[C@@H](OC(C)=O)[C@@H]2OC`, the GI50 (in the assay with A549; in the assay on DU-145; in the assay with KB; in assay [1]) was > 20 µM each time. In addition, in assay [2], the RatioGI50 is recorded as >20.
As to `COC[C@]12CN(C)C3[C@@H]4[C@H](OC)[C@H]1[C@@]3([C@@H](OC)C[C@H]2O)[C@@H]1C[C@@]2(O)[C@H](OC(=O)c3ccccc3)[C@@H]1[C@]4(OC(C)=O)[C@@H](O)[C@@H]2OC`, the 50% growth inhibitory concentration (GI50) (in the assay on A549; in the assay on DU-145; in the assay with KB; in assay [1]) was > 20 µM each time. Further, in assay [2], the RatioGI50 is listed as >20.
Regarding `CCN1C[C@]2(COC)CC[C@H](O)[C@]34C1[C@@H]([C@H](OC)[C@H]23)[C@@]1(O)C[C@H](OC)[C@H]2C[C@@H]4[C@@H]1[C@H]2OC(=O)c1ccccc1`, the GI50 (in the assay on A549; with DU-145; in the assay on KB; in assay [1]) was > 20 µM throughout. Further, the RatioGI50 in assay [2] was >20.
`CCN1C[C@]2(COC)[C@H](O)C[C@H](O)[C@]34C1[C@@](O)([C@@H](OC)[C@H]23)[C@@]1(O)C[C@H](OC)[C@H]2C[C@@H]4[C@@H]1[C@H]2O`: the GI50 (with A549; with DU-145; with KB; in assay [1]) was > 20 µM in each case. In assay [2], the RatioGI50 is >20.
Consider `CCN1C[C@]2(COC)[C@H](O)C[C@H](OC(C)=O)[C@]34C1[C@@](O)([C@@H](OC)[C@H]23)[C@@]1(O)C[C@H](OC)[C@H]2C[C@@H]4[C@@H]1[C@H]2O`, for which the GI50 (with A549; in the assay with DU-145; in the assay with KB; in assay [1]) was > 20 µM each time. In addition, the RatioGI50 in assay [2] is >20.
On to `CCN1C[C@]2(COC)[C@H](O)C[C@H](OC(C)=O)[C@]34C1[C@@](O)([C@@H](OC)[C@H]23)[C@@]1(O)C[C@H](OC)[C@H]2C[C@@H]4[C@@H]1[C@H]2OC(C)=O`, for which the concentration for 50% growth inhibition (GI50) (in the assay with A549; with DU-145; in the assay on KB; in assay [1]) was > 20 µM each time. For the same compound, the RatioGI50 in assay [2] is >20.
On to `CCN1C[C@]2(COC)[C@H](O)C[C@H](O)[C@]34C1[C@@](O)([C@@H](OC)[C@H]23)[C@@]1(O)C[C@H](OC)[C@H]2C[C@@H]4[C@@H]1[C@H]2OC(=O)c1ccccc1`, for which the GI50 (with A549; in the assay on DU-145; with KB; in assay [1]) was > 20 µM in each case. The RatioGI50 in assay [2] is reported as >20.
Regarding `CCN1C[C@]2(COC)CC[C@H](OC(=O)c3ccc([N+](=O)[O-])cc3)[C@]34C1[C@@](O)([C@@H](OC)[C@H]23)[C@@]1(O)C[C@H](OC)[C@H]2C[C@@H]4[C@@H]1[C@H]2OC(=O)c1ccc([N+](=O)[O-])cc1`, the GI50 (in the assay on A549; with DU-145; in the assay with KB; in assay [1]) was > 20 µM in each case. The RatioGI50 in assay [2] is reported as >20.
Turning to `CCN1C[C@]2(COC)CC[C@H](OC(=O)c3ccc([N+](=O)[O-])cc3)[C@]34C1[C@@](O)([C@@H](OC)[C@H]23)[C@@]1(O)C[C@H](OC)[C@H]2C[C@@H]4[C@@H]1[C@H]2O`, the GI50 (in the assay with A549; in the assay on DU-145; with KB; in assay [1]) was > 20 µM throughout. Moreover, the RatioGI50 in assay [2] was >20.
For the compound `CCN1C[C@]2(COC)CC[C@H](OC(=O)c3ccc(C(F)(F)F)cc3)[C@]34C1[C@@](O)([C@@H](OC)[C@H]23)[C@@]1(O)C[C@H](OC)[C@H]2C[C@@H]4[C@@H]1[C@H]2O`, the GI50 (in the assay with A549; in the assay with DU-145; with KB; in assay [1]) was > 20 µM each time. Also, in assay [2], the RatioGI50 is recorded as >20.
Consider `CCN1C[C@]2(COC)CC[C@H](O)[C@]34C1[C@@](O)([C@@H](OC)[C@H]23)[C@@]1(O)C[C@H](OC)[C@H]2C[C@@H]4[C@@H]1[C@H]2OC(C)=O`, for which the GI50 (in the assay on A549; with DU-145; in the assay with KB; in assay [1]) was > 20 µM throughout. The RatioGI50 in assay [2] is listed as >20.
For the compound `CCN1C[C@]2(COC)[C@H](O)C[C@H](OC)[C@@]34[C@@H]5C[C@@]6(O)[C@H](OC(=O)c7ccccc7)[C@@H]5[C@@](OC(C)=O)([C@@H]([C@H](OC)[C@H]23)[C@@H]14)[C@@H](O)[C@@H]6OC` [ACONITINE], the GI50 (in the assay on A549; with DU-145; in the assay with KB; in assay [1]) was > 20 µM each time. Also, the RatioGI50 in assay [2] is on record as >20.
In the case of `C=C1[C@@H](OC(C)=O)[C@]23C[C@@H]1[C@@H](O)C[C@H]2[C@@]12C4C3C[C@@H]1[C@@]1(C)CC[C@H]2OC1N4CC` [DEHYDROLUCIDUSCULINE], the GI50 (in the assay on A549; in the assay on DU-145; with KB; in assay [1]) was > 20 µM in each case. The RatioGI50 in assay [2] is recorded as >20.
For the compound `CCN1C[C@]2(COC)CC[C@H](O)[C@]34C1[C@@](O)([C@@H](OC)[C@H]23)[C@@]1(O)C[C@H](OC)[C@H]2C[C@@H]4[C@@H]1[C@H]2OC` [DELSOLINE], the GI50 (in the assay with A549; in the assay with DU-145; in the assay on KB; in assay [1]) was > 20 µM throughout. The RatioGI50 in assay [2] is recorded as >20.
For the compound `CCN1C[C@]2(COC)CC[C@H](OC)[C@]34C1C([C@H](OC)[C@H]23)[C@]1(OC(C)=O)[C@H]2[C@@H](OC(=O)c3ccccc3)[C@](O)(C[C@H]24)[C@@H](OC)[C@@H]1O` [DEOXYACONITINE], the GI50 (with A549; with DU-145; in the assay on KB; in assay [1]) was > 20 µM throughout. The RatioGI50 in assay [2] is >20.
Regarding `CCN1C[C@]2(COC)CC[C@H](OC)[C@]34C1C([C@H](OC)[C@H]23)[C@]1(OC(C)=O)[C@H]2[C@@H](OC(=O)c3ccc(OC)cc3)[C@](O)(C[C@H]24)[C@@H](OC)[C@@H]1O` [DEOXYJESACONITINE], the GI50 (in the assay on A549; in the assay on DU-145; in the assay with KB; in assay [1]) was > 20 µM in each case. In addition, the RatioGI50 in assay [2] is reported as >20.
In the case of `COC[C@]12CN(C)C3C4[C@H](OC)[C@H]1[C@@]3([C@@H](OC)C[C@H]2O)[C@@H]1C[C@@]2(O)[C@H](OC(=O)c3ccccc3)[C@@H]1[C@]4(OC)[C@@H](O)[C@@H]2OC` [HOKBUSINE A], the GI50 (in the assay on A549; in the assay with DU-145; in the assay with KB; in assay [1]) was > 20 µM in each case. Moreover, the RatioGI50 in assay [2] is on record as >20.
In the case of `COC[C@@]12CC[C@H](OC)[C@]34C(C([C@H](OC)[C@H]13)[C@]1(OC(C)=O)[C@H]3[C@@H](OC(=O)c5ccccc5)[C@](O)(C[C@H]34)[C@@H](OC)[C@@H]1O)N(C)C2` [HYPACONITINE], the 50% growth inhibitory concentration (GI50) (in the assay on A549; with DU-145; in the assay on KB; in assay [1]) was > 20 µM each time. The RatioGI50 in assay [2] was >20.
In the case of `CCN1C[C@]2(C)CC[C@H](O)[C@@]34C5C[C@@H]6[C@@H](OC)C[C@@](O)(C5[C@H]6O)[C@@H](CC23)C14` (stereo not given in full) [KARACOLINE], the GI50 (with A549; with DU-145; with KB; in assay [1]) was > 20 µM throughout. The RatioGI50 in assay [2] is >20.
In the case of `C=C1[C@H]2C[C@H]3C4N5C[C@]6(C)CCC[C@]47[C@H]([C@H]2O)C3(CC5[C@H]67)[C@@H]1O` [KOBUSINE], the GI50 (in the assay with A549; with DU-145; in the assay with KB; in assay [1]) was > 20 µM throughout. For the same compound, the RatioGI50 in assay [2] was >20.
